# Data reported in ChEMBL document CHEMBL1156332, “Polysubstituted pyrazoles, part 6. Synthesis of some 1-(4-chlorophenyl)-4-hydroxy-1H-pyrazol-3-carbonyl derivatives linked to nitrogenous heterocyclic ring systems as potential antitumor agents” (2010).
# Tests used:
# Format in all cases: functional
# SF-268 = experiment: Growth inhibition of human SF268 cells after 48 hrs by sulforhodamine B assay; settings: SF-268, 48 h
# Procedure, shortened: (§1)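 NCI 60-line panel, five concentrations (0.01–100 µM) from DMSO stock diluted in medium with gentamicin. Cells were plated 24 h before dosing, with time-zero plates fixed at drug addition, then exposed 48 h at 37 °C, 5% CO₂. Adherent cells were fixed with cold TCA (10% final) and suspension cells with 16% TCA. Staining used 0.4% SRB, solubilised in 10 mM Tris and read at 515 nm. GI₅₀ was taken from log concentration–% growth curves.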
# MCF7 = experiment: Growth inhibition of human MCF7 cells after 48 hrs by sulforhodamine B assay; settings: MCF7, 48 h; procedure, shortened: as §1
# OVCAR-5 = experiment: Growth inhibition of human OVCAR5 cells after 48 hrs by sulforhodamine B assay; settings: OVCAR-5, 48 h; procedure, shortened: as §1
# COLO 205 = experiment: Growth inhibition of human COLO205 cells after 48 hrs by sulforhodamine B assay; settings: COLO 205, 48 h; procedure, shortened: as §1
# A549 = experiment: Growth inhibition of human A549 cells after 48 hrs by sulforhodamine B assay; settings: A549, 48 h; procedure, shortened: as §1
# NCI/ADR-RES = experiment: Growth inhibition of human NCI/ADR-RES cells after 48 hrs by sulforhodamine B assay; procedure, shortened: as §1
# [1] = Cytotoxicity against human colon cancer cells after 48 hrs by sulforhodamine B assay; settings: Cancer cell lines
# Procedure, shortened: (§2)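 NCI five-dose screen: about 60 human tumour lines grouped into nine subpanels were plated and incubated 24 h before dosing. Compounds went in as DMSO stock and were diluted in medium to five final concentrations (0.01–100 µM). Exposure was 48 h continuous at 37 °C, 5% CO₂, followed by TCA fixation and SRB staining read at 515 nm. Per-line GI₅₀, TGI and LC₅₀ came from log concentration–% growth curves, averaged per subpanel as MG-MID.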
# [2] = Growth inhibition of human Hs 578T cells after 48 hrs by sulforhodamine B assay; procedure, shortened: as §1
# UACC-62 = experiment: Growth inhibition of human UACC62 cells after 48 hrs by sulforhodamine B assay; settings: UACC-62, 48 h
# Procedure, shortened: (§3)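 Adherent lines plated and held 24 h at 37 °C, 5% CO2, 100% humidity; time-zero plates TCA-fixed at drug addition. Drugs from DMSO stocks were made into five concentrations by 10-fold or half-log serial dilution and applied for 48 h continuous exposure. Cells were fixed with cold TCA (10% final) for 60 min at 4 °C, then stained with 0.4% SRB in 1% acetic acid for 10 min. Dye was solubilized in 10 mM Tris base and read at 515 nm. GI50 was taken from log concentration–growth curves.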
# HL-60(TB) = experiment: Growth inhibition of human HL-60(TB) cells after 48 hrs by sulforhodamine B assay; settings: HL-60, 48 h
# Procedure, shortened: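 NCI 60-cell panel. Cells were preincubated 24 h at 37 °C in 5% CO2, then time-zero plates were TCA-fixed. Drugs were dissolved in DMSO and given at five concentrations (10-fold or half-log dilutions) for 48 h. Suspension cells were fixed with TCA (16% final), stained with 0.4% SRB and read at 515 nm. GI50 is the concentration giving 50% decrease in net growth, taken from log concentration–growth curves.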
# OVCAR-8 = experiment: Growth inhibition of human OVCAR8 cells after 48 hrs by sulforhodamine B assay; settings: OVCAR-8, 48 h; procedure, shortened: as §1
# UO-31 = experiment: Growth inhibition of human UO31 cells after 48 hrs by sulforhodamine B assay; settings: UO-31, 48 h; procedure, shortened: as §3
# HCC 2998 = experiment: Growth inhibition of human HCC2998 cells after 48 hrs by sulforhodamine B assay; settings: HCC 2998, 48 h; procedure, shortened: as §1
# [3] = Cytotoxicity against human leukemia cells after 48 hrs by sulforhodamine B assay; settings: Leukemia cell; procedure, shortened: as §2
# HCT-15 = experiment: Growth inhibition of human HCT15 cells after 48 hrs by sulforhodamine B assay; settings: HCT-15, 48 h; procedure, shortened: as §1
# TK-10 = experiment: Growth inhibition of human TK10 cells after 48 hrs by sulforhodamine B assay; settings: TK-10, 48 h; procedure, shortened: as §3
# ACHN = experiment: Growth inhibition of human ACHN cells after 48 hrs by sulforhodamine B assay; procedure, shortened: as §1
# U-251 = experiment: Growth inhibition of human U251 cells after 48 hrs by sulforhodamine B assay; settings: U-251, 48 h; procedure, shortened: as §3
# [4] = Cytotoxicity against human prostate cancer cells after 48 hrs by sulforhodamine B assay; settings: Cancer cell lines; procedure, shortened: as §2
# UACC-257 = experiment: Growth inhibition of human UACC257 cells after 48 hrs by sulforhodamine B assay; settings: UACC-257, 48 h; procedure, shortened: as §3
# CAKI-1 = experiment: Growth inhibition of human Caki1 cells after 48 hrs by sulforhodamine B assay; settings: CAKI-1, 48 h; procedure, shortened: as §1
# SK-MEL-5 = experiment: Growth inhibition of human SK-MEL-5 cells after 48 hrs by sulforhodamine B assay; settings: SK-MEL-5, 48 h; procedure, shortened: as §3
# SNB-19 = experiment: Growth inhibition of human SNB19 cells after 48 hrs by sulforhodamine B assay; settings: SNB-19, 48 h; procedure, shortened: as §3
# SNB-75 = experiment: Growth inhibition of human SNB75 cells after 48 hrs by sulforhodamine B assay; settings: SNB-75, 48 h; procedure, shortened: as §3
# [5] = Cytotoxicity against human lung cancer cells after 48 hrs by sulforhodamine B assay; settings: Cancer cell lines; procedure, shortened: as §2
# A498 = experiment: Growth inhibition of human A498 cells after 48 hrs by sulforhodamine B assay; settings: A498, 48 h; procedure, shortened: as §1
# 786-0 = experiment: Growth inhibition of human 786-0 cells after 48 hrs by sulforhodamine B assay; settings: 786-0, 48 h; procedure, shortened: as §1
# RXF 393 = experiment: Growth inhibition of human […] cells after 48 hrs by sulforhodamine B assay; settings: RXF 393, 48 h; procedure, shortened: as §1
# MDA-MB-468 = experiment: Growth inhibition of human MDA-MB-468 cells after 48 hrs by sulforhodamine B assay; settings: MDA-MB-468, 48 h; procedure, shortened: as §1
# [6] = Cytotoxicity against human breast cancer cells after 48 hrs by sulforhodamine B assay; settings: Cancer cell lines; procedure, shortened: as §2
# SW-620 = experiment: Growth inhibition of human SW620 cells after 48 hrs by sulforhodamine B assay; settings: SW-620, 48 h; procedure, shortened: as §3
# SN12C = experiment: Growth inhibition of human SN12C cells after 48 hrs by sulforhodamine B assay; procedure, shortened: as §3
# MDA-MB-435 = experiment: Growth inhibition of human MDA-MB-435 cells after 48 hrs by sulforhodamine B assay; settings: MDA-MB-435, 48 h; procedure, shortened: as §1
# SF-295 = experiment: Growth inhibition of human SF295 cells after 48 hrs by sulforhodamine B assay; settings: SF-295, 48 h; procedure, shortened: as §1
# [7] = Cytotoxicity against human CNS cancer cells after 48 hrs by sulforhodamine B assay; settings: Cancer cell lines; procedure, shortened: as §2
# [8] = Cytotoxicity against human melanoma cells after 48 hrs by sulforhodamine B assay; settings: Melanoma cell; procedure, shortened: as §2
# [9] = Cytotoxicity against human ovarian cancer cells after 48 hrs by sulforhodamine B assay; settings: Cancer cell lines; procedure, shortened: as §2
# OVCAR-4 = experiment: Growth inhibition of human OVCAR4 cells after 48 hrs by sulforhodamine B assay; settings: OVCAR-4, 48 h; procedure, shortened: as §1
smiles,measurement,setting,value
CC1=NN(C(=O)c2nn(-c3ccc(Cl)cc3)cc2O)C(=O)C1,GI50,SF-268,490 nM
same,GI50,MCF7,3610 nM
same,GI50,OVCAR-5,3320 nM
same,GI50,COLO 205,4810 nM
same,GI50,A549,820 nM
same,GI50,NCI/ADR-RES,1890 nM
same,GI50,[1],3090 nM
same,TGI,[1],95400 nM
same,GI50,[2],280 nM
same,GI50,UACC-62,1800 nM
same,GI50,HL-60(TB),1170 nM
same,GI50,OVCAR-8,1490 nM
same,GI50,UO-31,670 nM
same,GI50,HCC 2998,3670 nM
same,GI50,[3],1030 nM
same,TGI,[3],52900 nM
same,GI50,HCT-15,680 nM
same,GI50,TK-10,790 nM
same,GI50,ACHN,880 nM
same,GI50,U-251,410 nM
same,GI50,[4],5220 nM
same,GI50,UACC-257,1060 nM
same,GI50,CAKI-1,1060 nM
same,GI50,SK-MEL-5,1700 nM
same,GI50,SNB-19,3160 nM
same,GI50,SNB-75,530 nM
same,GI50,[5],1820 nM
same,TGI,[5],78200 nM
same,GI50,A498,450 nM
same,GI50,786-0,6450 nM
same,GI50,RXF 393,15400 nM
same,GI50,MDA-MB-468,4570 nM
same,GI50,[6],2020 nM
same,TGI,[6],90100 nM
same,GI50,SW-620,3410 nM
same,GI50,SN12C,1420 nM
same,GI50,MDA-MB-435,1200 nM
same,GI50,SF-295,230 nM
same,GI50,[7],1090 nM
same,TGI,[7],79600 nM
same,GI50,[8],1820 nM
same,TGI,[8],70500 nM
same,CC50,[8]; read-out: LC50 (the source's name),93600 nM
same,GI50,[9],1740 nM
same,TGI,[9],83800 nM
same,GI50,OVCAR-4,2400 nM
